Source: PubChem
MC4R antagonist – antagonists of human melanocortin 4 receptor (MC4R); P32245; MC4R-expressing cells, MTII-stimulated cAMP, LANCE TR-FRET; inhibition, % at 6.5 µM; 360,000 tested, 0.48% active; AID 540295;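 active = inhibition above its plate's cutoff, the mean of tested wells on that plate plus 3 SD, cut at about 29% in these data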;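 also: 0% = Melanotan II alone and 100% = Melanotan II plus saturating MCL0020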
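System – human MC4R-expressing U2OS cells · Also added – Melanotan II · Dosing – one concentration, 6.5 µM nominal · Timing – 30-min compound, 1-h challenge, 1-h detection, room temperature · Measured by – Eu-cAMP/anti-cAMP TR-FRET, emission 671 nm · Replicates – singlicate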
MIN6 prolif – MIN6 beta-cell proliferation induction; MIN6 cells proliferation, ATPlite luminescence, 48 h; cells starved in 0.2% serum; 100% = growth in 10% serum; proliferation, % at 10 µM; AID 2380; 330,000 tested, 0.29% active;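 active = compounds whose signal lies at least 3.5 SD above the mean of all wells on their plate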;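 also: 0% = DMSO-treated cells in low-serum medium and 100% = 10% serum control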
MC4R barr agon – activates human MC4R beta-arrestin recruitment | activation, % at 8.9 µM | U2OS MC4R beta-arrestin complementation, luminescence; percent of melanotan II response, DMSO zero | P32245 | 360,000 tested, 0.98% active;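 active = activation above a per-plate cutoff, the mean activation of sample wells on that plate plus 3 SD, cut at about 8% in these data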
TLR4 MyD88 comp – TLR4-MyD88 interaction inhibition in cells; HeLa CL3-4 TLR4/MyD88 BLA complementation, FRET ratio; O00206+Q99836; inhibition, % at 8.4 µM; 200,000 tested, 0.18% active; in the data active = inhibition above about 25%;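 also: 0% = vehicle and 100% = reference inhibitor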
TLR9-MyD88 inh – inhibitors of human TLR9-MyD88 binding | CHO BLA complementation TLR9-MyD88, CCF4 FRET ratio | 340,000 tested, 0.21% active | inhibition, % at 4.98 µM | Q9NR96+Q99836;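 active = inhibition above the mean over all tested compounds plus 3 SD, cut at about 21% in these data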;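 also: 0% = DMSO only wells and 100% = clavulanate BLA inhibitor control wells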
NOD2-RIPK2 inh – inhibitors of human NOD2-RIPK2 interaction; O43353; CHO BLA complementation NOD2-RIPK2, CCF4 ratio; inhibition, % at 4.98 µM; 360,000 tested, 0.38% active; in the data active = inhibition above about 21%;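 also: 0% = vehicle only and 100% = reference blocker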
Target sequence (O43353 whole entry, looked up): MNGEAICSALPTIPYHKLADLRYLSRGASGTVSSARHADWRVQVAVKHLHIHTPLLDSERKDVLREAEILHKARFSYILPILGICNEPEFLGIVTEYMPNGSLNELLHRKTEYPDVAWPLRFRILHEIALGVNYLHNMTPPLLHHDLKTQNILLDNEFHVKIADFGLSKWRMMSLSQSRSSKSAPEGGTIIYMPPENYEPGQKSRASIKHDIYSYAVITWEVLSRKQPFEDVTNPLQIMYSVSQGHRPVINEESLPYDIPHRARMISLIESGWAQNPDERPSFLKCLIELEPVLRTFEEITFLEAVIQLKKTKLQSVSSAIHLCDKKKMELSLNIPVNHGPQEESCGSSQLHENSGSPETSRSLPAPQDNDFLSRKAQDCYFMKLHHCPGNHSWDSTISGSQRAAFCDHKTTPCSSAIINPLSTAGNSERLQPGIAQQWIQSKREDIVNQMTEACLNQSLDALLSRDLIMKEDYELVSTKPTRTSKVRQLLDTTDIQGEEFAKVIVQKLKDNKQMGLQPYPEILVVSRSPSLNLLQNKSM
* = called active by the depositor; / = not tested or not shown. This is a sample that favours compounds with a hit; in the whole collection about 2.1% have one here.

SMILES | MC4R antagonist | MIN6 prolif | MC4R barr agon | TLR4 MyD88 comp | TLR9-MyD88 inh | NOD2-RIPK2 inh
Clc1ccc(Sc2oc(/C=N/n3cnnc3)cc2Br)cc1 | -1 | -6 | 0 | -15 | 2 | -5
Cc1cccc(NC(=O)c2nc[nH]c2C(=O)N[C@@H](C)CO)c1 | -1 | / | -1 | / | 4 | -10
CCOC(=O)C1=C(CC)Nc2ccccc2N=C1NC(=O)c1oc2ccccc2c1C | 0 | -6 | 0 | -4 | -14 | -5
CCN1/C(=C/c2ccc3cc(C)ccc3[n+]2CC)Sc2ccc3sccc3c21 | -6 | -6 | 14* | / | 0 | -8
Cc1ccc(C)c(N2CCN(S(=O)(=O)c3ccc(-c4ccc(=O)[nH]n4)o3)CC2)c1 | 0 | 4 | 11* | / | -6 | -1
O=C(CN(C(=O)Cn1nnc(-c2ccc(F)cc2)n1)c1cccc(F)c1)NC1CCCC1 | 1 | -1 | 1 | / | -4 | 5
O=C(N/N=C/c1ccc(Cl)cc1Cl)c1ccncc1 | 2 | 1 | -2 | / | 8 | 6
CC1(C)CC(=O)c2sc(NS(=O)(=O)c3ccc(F)cc3)nc2C1 | 2 | -1 | -2 | -18 | -9 | -8
CC1(C)Oc2ccc3ccc(=O)oc3c2/C(=C/Nc2cccc(O)c2)C1=O | 10 | -5 | 8.6* | 0 | / | -6
CCCCCNC(=O)C(C1CC1)n1c(=O)c(-c2ccco2)nc2ccccc21 (centres undefined) | / | / | / | / | / | 7
Cc1ccc([C@@H]2CC=C(C(=O)O)[C@H](c3ccc(C(C)(C)C)cc3)N2S(=O)(=O)c2ccc(C)cc2)cc1 | 11 | -5 | 5 | / | 7 | 8
CC(=O)C1=C(O)C(=O)N(Cc2ccccc2)C1c1ccc(Br)cc1 (centres undefined) | 8 | 0 | -2 | / | 3 | -9
O=C(CCCN1C(=O)/C(=C\c2cccs2)SC1=S)Nc1ccccc1O | -3 | / | 8.9* | / | 6 | -17
Cc1ccc(-n2ncc3c(=O)[nH]c(SCC(=O)N4CC(=O)Nc5ccccc54)nc32)cc1 | 4 | -5 | -1 | / | 1 | 1
Cc1c(Cl)cccc1NC(=O)COC(=O)CCc1nc2ccccc2n1-c1ccccc1 | 14 | 0 | 8.3* | 6 | -1 | 8
Nc1ccccc1SCc1c(Cl)cccc1Cl | -4 | -1 | 8.5* | / | -15 | 0
COc1ccc(S(=O)(=O)N2CCCCCC2)cc1NC(=O)Cc1n[nH]c(=O)c2ccccc12 | 5 | 6 | -4 | / | 4 | 3
O=C(c1cccs1)c1no[n+]([O-])c1C(=O)c1cccs1 | 5 | -4 | 17* | -7 | -3 | -5
COc1ccc(Cl)cc1NC(=O)Cn1nnc(C(=O)NCc2ccc3c(c2)OCO3)c1N | 4 | -1 | 8.6* | / | 6 | -3
O=C(NCc1ccccc1)C(c1ccncc1)n1c(=O)c(-c2ccco2)nc2ccccc21 (centres undefined) | / | / | / | / | / | -9
CCOc1ccc(-c2noc([C@@H]3O[C@H](CO)[C@@H](O)[C@H]3O)n2)cc1 | 10 | / | 1 | / | / | 8
Cc1ccccc1OCC(=O)Nc1cccc(Cl)c1C | 4 | -1 | 8.6* | / | -14 | 0
O=C(NC(=S)Nc1ccc2oc(=O)ccc2c1)c1ccccc1F | 4 | -2 | 8.4* | / | / | -2
COc1ccc(NC(=O)c2ccc3ccccc3c2)cc1 | 10 | -3 | 8.8* | / | -3 | -16
COc1ccc(C(=O)NCCNc2nc3c(C)cccc3cc2C#N)cc1 | 7 | 0 | -2 | / | -13 | -1
SMILES | MC4R antagonist | MIN6 prolif | MC4R barr agon | TLR4 MyD88 comp | TLR9-MyD88 inh | NOD2-RIPK2 inh
Cc1ccc(NC(=S)Nc2ccc3nc(-c4ccccn4)c(-c4ccccn4)nc3c2)cc1C | 4 | / | 1 | 1 | 14 | 32*
O=C(CCN1C(=O)/C(=C/c2ccccc2)SC1=S)NCCc1ccc(O)cc1 | 5 | -7 | 9.3* | / | 6 | -1
Cc1cc(C)cc(-n2nnnc2SCC(=O)Nc2nc(-c3ccc(F)cc3)cs2)c1 | 10 | 1 | 30* | 12 | 2 | -11
S=c1nc(-c2ccccc2)[nH]c2ccccc12 | 5 | -4 | -3 | 7 | -5 | 9
CC[C@@H]1C(c2ccc(F)cc2)=NN(c2ccc(Br)cc2)[C@H]1C(=O)N1CCOC1=O | 11 | / | 9.6* | / | -6 | -1
O=C1/C(=C/Nc2cccc([N+](=O)[O-])c2)CCc2ccccc21 | 26 | -3 | 9.2* | 3 | -40 | 3
CCn1c(SCC(=O)c2ccc3c(c2)Cc2ccccc2-3)nnc1-c1ccc(N)cc1 | 7 | -3 | 11* | -17 | -8 | 1
Cc1ccccc1OCC(=O)NC(=S)Nc1ccc(S(=O)(=O)NC2CCCCC2)cc1 | 4 | 1 | 3 | -10 | 1 | -6
O=C(O)c1cccc(Br)c1 | 6 | / | -2 | / | -11 | 7
Cc1c(CCC(=O)O)c(=O)oc2c(C)c(OCc3cc4c(cc3Cl)OCO4)ccc12 | 14 | -3 | 0 | / | 2 | 5
COc1ccc(C(=O)/C=C/c2cn(CN3CCN(C)CC3)c3ccccc23)cc1 | 2 | -5 | -1 | 18 | 12 | 21*
Cc1ccc(C)c(N2CCN(C(=O)CCCOc3cc(=O)n(C)c4ccccc34)CC2)c1 | 4 | -2 | 12* | -3 | -7 | 12
COc1ccc(-c2cccc(C(=O)Nc3ccc(C)cc3)c2)cc1 | 1 | 1 | 8.6* | -1 | 6 | -3
CCOc1ccc(N(CC(=O)NC2CCCCC2)C(=O)CCC(=O)Nc2cc(C)ccn2)cc1 | -1 | 3 | -1 | / | 4 | -2
O=C(CNS(=O)(=O)c1ccccc1)NCC(=O)N1CCCCC1 | 4 | -2 | -1 | / | -10 | -8
O=C(CCCN1C(=O)S/C(=C\c2ccccc2)C1=O)NNC(=O)c1ccccc1O | 2 | 0 | 8.4* | 16 | 7 | 3
CSc1nc2ccc(NC(=O)c3nn(C(C)C)c(=O)c4ccccc34)cc2s1 | 3 | 8.2* | 0 | -3 | -7 | -10
